IDH1 mut inh: blocks human IDH1 R132H reductase activity | diaphorase/resazurin fluorescence, 60 min | 70,000 compounds, 0.18% hits | O75874 | AID 624101 | inhibition, % at 10 µM; in the data active = inhibition above about 34%; inconclusive = no clear call, values can overlap the other calls; inactive = below about 11%
Target sequence (O75874 whole entry R132H): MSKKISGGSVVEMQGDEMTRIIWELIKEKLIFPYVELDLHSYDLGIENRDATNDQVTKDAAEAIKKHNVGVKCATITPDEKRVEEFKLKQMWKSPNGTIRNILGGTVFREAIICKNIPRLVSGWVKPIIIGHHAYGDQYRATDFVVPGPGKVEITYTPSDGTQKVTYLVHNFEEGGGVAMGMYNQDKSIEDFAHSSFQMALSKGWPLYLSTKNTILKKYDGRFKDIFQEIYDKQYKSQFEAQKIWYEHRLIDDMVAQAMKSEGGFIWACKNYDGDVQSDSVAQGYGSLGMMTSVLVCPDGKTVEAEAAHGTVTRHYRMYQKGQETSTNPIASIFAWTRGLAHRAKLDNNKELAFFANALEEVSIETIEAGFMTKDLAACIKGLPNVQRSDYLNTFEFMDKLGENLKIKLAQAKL
GASC1 inh: inhibitors of human demethylase GASC-1 KDM4C; Q9H3R0; 96,000 compounds, 0.15% hits; GST-KDM4C 2-372, H3K9me3 peptide, LANCE TR-FRET; inhibition, % at 12.5 µM;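 active = mean replicate inhibition above about 25%, with at least 55% of replicates also reaching it, limit read from the data, passing the limit was not always enough; inconclusive = only one of those two conditions met; inactive = neither condition met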
Target sequence (Q9H3R0 2-372 limits assumed): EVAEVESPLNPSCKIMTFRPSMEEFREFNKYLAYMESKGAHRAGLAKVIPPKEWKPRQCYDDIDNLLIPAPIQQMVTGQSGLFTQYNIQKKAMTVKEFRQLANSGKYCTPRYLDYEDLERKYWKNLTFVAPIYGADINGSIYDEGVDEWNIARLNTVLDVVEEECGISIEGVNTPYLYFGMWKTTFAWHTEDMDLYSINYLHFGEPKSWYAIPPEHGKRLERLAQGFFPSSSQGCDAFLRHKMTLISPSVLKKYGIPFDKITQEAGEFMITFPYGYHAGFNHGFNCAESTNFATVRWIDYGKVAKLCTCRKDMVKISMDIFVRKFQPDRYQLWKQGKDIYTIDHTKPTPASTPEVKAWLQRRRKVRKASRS
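Material: GST-tagged GASC-1 (JMJD2C) catalytic fragment, aa 2-372 / Quantity: enzyme final amount 10 nM / Medium: HEPES buffer, pH 7.5, plus ascorbate / Doses: one test concentration per compound / Incubation: 30 min reaction, 60 min detection, RT / Measured by: LANCE TR-FRET / Read-out: inhibition from TR-FRET ratio decrease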
T cruzi growth-1: inhibitors of T. cruzi proliferation | T. cruzi beta-gal in NIH3T3, GalScreen luminescence, 90 h | inhibition, % at 8.34 µM | 77,000 compounds, 5.9% hits;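 active = mean inhibition above about 93%, with at least 55% of replicates each passing it, limit read from the data, passing the limit was not always enough; inconclusive = only one of those two conditions holds; inactive = neither condition holds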
T cruzi growth-2: inhibitors of T. cruzi proliferation | shares compounds with T cruzi growth-1 | T. cruzi beta-gal in NIH3T3, GalScreen luminescence, 90 h | inhibition, % at 8.35 µM | 5,600 compounds, 72% hits | AID 651739;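 active = mean replicate inhibition above about 95% and at least 55% of replicates individually reaching it, limit read from the data; inconclusive = only one of the two criteria is met; inactive = neither criterion is met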
T cruzi growth-3: blocks T. cruzi growth in NIH3T3 host cells. shares compounds with T cruzi growth-1. T. cruzi beta-gal in NIH3T3, GalScreen luminescence, 90 h. inhibition, % at 2.09 µM. 5,600 compounds, 21% hits;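 active = mean inhibition above about 95%, with at least 55% of replicates also reaching it, limit read from the data; inconclusive = meets just one of the two conditions; inactive = meets neither condition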
NIH3T3 tox: kills mouse NIH/3T3 fibroblasts; shares compounds with T cruzi growth-1; NIH/3T3 viability, CellTiter-Glo ATP luminescence, 90 h; cytotoxicity (signal decrease), % at 8.35 µM; 5,600 compounds, 14% hits; AID 651742;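 active = mean signal decrease across replicates above about 35% based on untreated-well scatter, with enough replicates individually passing, limit read from the data; inconclusive = no rule stated though some were filed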
3T3 cytotox 2: NIH/3T3 (mouse) viability loss. shares compounds with T cruzi growth-1. NIH/3T3 viability, CellTiter-Glo ATP luminescence, 90 h. inhibition, % at 24.9 µM. 5,600 compounds, 56% hits;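 active = mean loss of cell viability signal at or above a set limit, and enough replicates individually reaching it; inconclusive = meets only the mean limit or only the replicate share; inactive = meets neither condition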
Numbers stand for hits; i = inactive; ? = inconclusive; nt = no result given; ! = a repeat was not active. This is one part of a sample in which hits are shown more often than they occur.

SMILES	IDH1 mut inh	GASC1 inh	T cruzi growth-1	T cruzi growth-2	T cruzi growth-3	NIH3T3 tox	3T3 cytotox 2
O=C(CSc1nnc2ccc3ccccc3n12)Nc1nsc(-c2ccc(Cl)cc2)n1	i	nt	nt	nt	nt	nt	nt
C[C@@H]1CN([C@@H](C)CO)S(=O)(=O)c2ccc(C#CCN(C)C)cc2O[C@@H]1CN(C)C(=O)C1CCCCC1	i	i	nt	nt	nt	nt	nt
C[C@@H]1CN([C@@H](C)CO)C(=O)c2cc(NC(=O)Nc3ccc(F)cc3)ccc2O[C@@H](C)CCCCO[C@@H]1CN(C)S(=O)(=O)c1ccc(F)cc1	i	i	i	nt	nt	nt	nt
COc1cc(C(=O)NCC(=O)O)cc(OC)c1OC	i	nt	nt	nt	nt	nt	nt
COc1cccc(C(=O)COc2cccc(NC(=O)c3ccc(Cl)c(Cl)c3)c2)c1	i	nt	nt	nt	nt	nt	nt
O=C(COc1ccc(CO)cc1)Nc1ccccc1	i	nt	nt	nt	nt	nt	nt
C[C@H]1CN([C@@H](C)CO)S(=O)(=O)c2ccc(C#CCN(C)C)cc2O[C@H]1CN(C)C(=O)C1CCC1	i	i	105.0	101.9	i	i	i
CN(C)C(=O)c1cccc(-c2ccc3c(c2)[C@H]2[C@H](CCN2C(=O)c2cccc(F)c2)[C@@H](CO)N3C)c1	nt	i	98.7	103.4	i	i	i
C[C@@H]1CN([C@H](C)CO)S(=O)(=O)c2ccc(C3=CCCC3)cc2O[C@@H]1CN(C)Cc1ccccc1	i	i	109	100	i	i	107
CC(C)CC#Cc1ccc2c(c1)O[C@H](CN(C)C(=O)Cc1ccncc1)[C@@H](C)CN([C@@H](C)CO)S2(=O)=O	i	i	?	nt	nt	nt	nt
C[C@H](CO)N1C[C@H](C)[C@@H](CN(C)Cc2cccc(C(=O)O)c2)Oc2cc(C3=CCCC3)ccc2S1(=O)=O	i	i	i	nt	nt	nt	nt
O=C(c1ccc2c(c1)OCO2)N1CC[C@@H]2[C@@H](CO)Nc3ccc(C#Cc4ccccc4)cc3[C@@H]21	nt	i	i	nt	nt	nt	nt
O=C(NCC1CC1)[C@@H]1[C@@H](CO)[C@@H]2Cn3c(ccc(C4=CCCC4)c3=O)[C@@H]2N1Cc1ccccc1F	nt	i	i	nt	nt	nt	nt
OC[C@@H]1[C@@H](c2ccc(C#Cc3ccccc3)cc2)[C@@H]2CN(Cc3cncnc3)CCCCN12	nt	i	101	98	i	i	103
C[C@@H]1CCCCO[C@H](CN(C)S(=O)(=O)c2cccs2)[C@@H](C)CN([C@H](C)CO)C(=O)c2cc(NC(=O)NC3CCCCC3)ccc2O1	nt	i	i	nt	nt	nt	nt
OC[C@@H]1[C@@H](c2ccc(-c3ccccc3F)cc2)[C@H]2CN(Cc3ccncc3)CCCCN12	nt	i	104	i	i	i	81
CN1c2ccc(-c3ccc(C#N)cc3)cc2[C@@H]2[C@@H](CCN2C(=O)c2cccc(F)c2)[C@H]1CO	nt	i	?	109.6	103.1	i	81.5
C[C@H](CO)N1C[C@H](C)[C@H](CN(C)S(=O)(=O)c2ccc(C(F)(F)F)cc2)OCc2ccccc2-c2ccccc2C1=O	i	i	i	nt	nt	nt	nt
CCN(CC(=O)Nc1cccc(OC)c1)S(=O)(=O)c1ccc(Cl)cc1	i	nt	nt	nt	nt	nt	nt
OC[C@H]1[C@@H](c2ccc(Br)cc2)[C@H]2CN(Cc3ccccn3)CCCCN21	nt	i	i	nt	nt	nt	nt
C[C@@H]1CN([C@@H](C)CO)S(=O)(=O)c2ccc(C3=CCCCC3)cc2O[C@H]1CN(C)CC1CC1	i	i	i	nt	nt	nt	nt
Cc1cc(C)nc(SCC(=O)N2CCN(c3nnc(-c4ccccc4)c4ccccc34)CC2)n1	i	nt	nt	nt	nt	nt	nt
COc1ccc(S(=O)(=O)N(C)C[C@@H]2OCCCC[C@H](C)Oc3ccc(NC(=O)C4CCCCC4)cc3C(=O)N([C@@H](C)CO)C[C@H]2C)cc1	nt	i	i	nt	nt	nt	nt
C=CCOc1ccccc1/C=N/NC(=O)c1ccccc1O	i	nt	nt	nt	nt	nt	nt
COc1ccc(OC)c(NC(=O)COc2ccc3c(=O)c(-c4ccccc4OC)c(C(F)(F)F)oc3c2)c1	i	nt	nt	nt	nt	nt	nt
SMILES	IDH1 mut inh	GASC1 inh	T cruzi growth-1	T cruzi growth-2	T cruzi growth-3	NIH3T3 tox	3T3 cytotox 2
C[C@@H]1CN([C@@H](C)CO)C(=O)c2c(c3ccccc3n2C)-c2ccccc2CO[C@@H]1CN(C)S(C)(=O)=O	i	i	i	nt	nt	nt	nt
C[C@H]1CN([C@@H](C)CO)C(=O)c2cccc(N(C)C)c2O[C@@H]1CN(C)Cc1ccc(Cl)c(Cl)c1	i	i	100.3	108.2	i	i	103.4
C[C@H]1CN([C@@H](C)CO)S(=O)(=O)c2ccc(C#CCN(C)C)cc2O[C@H]1CN(C)C(=O)CC1CC1	i	i	?	99.5	i	i	i
N#C[C@@H]1[C@H](c2ccccc2)[C@@H](CO)N1C(=O)c1cc(Cl)cc(Cl)c1	nt	i	i	nt	nt	nt	nt
Cc1ccc(S(=O)(=O)N(C)C[C@H]2OCCCC[C@H](C)Oc3ccc(NS(=O)(=O)c4ccccc4)cc3C(=O)N([C@@H](C)CO)C[C@@H]2C)cc1	nt	i	122	105	i	i	i
C[C@H](CO)N1C[C@H](C)[C@H](CN(C)C(=O)Cc2ccccn2)Oc2cc(C#Cc3ccccc3)ccc2S1(=O)=O	i	i	103.8	101.3	i	i	i
CC(C)NC(=O)N1[C@H](CO)[C@@H](c2ccc(C#CC3CCCC3)cc2)[C@@H]1C#N	nt	i	98.5	102.8	i	i	i
C[C@@H]1CCCCO[C@H](CN(C)Cc2ccncc2)[C@H](C)CN([C@@H](C)CO)C(=O)c2cc(NC(=O)Nc3cccc4ccccc34)ccc2O1	i	i	i	nt	nt	nt	nt
COc1ccccc1-c1ccc([C@@H]2[C@@H](C#N)N(C(=O)C3CCCC3)[C@@H]2CO)cc1	nt	i	nt	nt	nt	nt	nt
C[C@@H]1CCCCO[C@H](CN(C)S(=O)(=O)c2ccccc2)[C@H](C)CN([C@@H](C)CO)C(=O)c2cc(NS(=O)(=O)c3ccc(Cl)cc3)ccc2O1	i	i	118.1	i	i	i	i
C[C@H](CO)N1C[C@H](C)[C@@H](CN(C)C(=O)Nc2cccc3ccccc23)OCCCC[C@H](C)Oc2ccc(NS(=O)(=O)c3ccccc3)cc2C1=O	nt	i	nt	nt	nt	nt	nt
O=C(NCC1CC1)[C@@H]1[C@@H](CO)[C@@H]2Cn3c(ccc(-c4cccnc4)c3=O)[C@@H]2N1C(=O)NC1CCCC1	nt	i	?	i	i	i	i
O=C(NCc1ccccn1)C(=O)Nc1ccccc1F	i	nt	nt	nt	nt	nt	nt
COC(=O)c1ccccc1NC(=O)CN(C)S(=O)(=O)c1c(C)cc(C)cc1C	i	nt	nt	nt	nt	nt	nt
COC(=O)c1cccc(NC(=O)CSc2n[nH]c(-c3ccc(Cl)cc3)n2)c1	i	nt	nt	nt	nt	nt	nt
CNC[C@H]1OCCCC[C@@H](C)Oc2ccc(NC(=O)Cc3ccccc3)cc2C(=O)N([C@@H](C)CO)C[C@H]1C	nt	i	?	i	i	i	i
COC(=O)c1ccccc1NC(=O)CNC(=O)c1ccc(C(C)(C)C)cc1	i	nt	nt	nt	nt	nt	nt
COc1ccc(NC(=O)N2CCCCN3[C@H](C2)[C@H](c2ccc(C#Cc4ccccc4)cc2)[C@@H]3CO)cc1	nt	nt	99	109	i	i	56
COc1ccc(NC(=O)Nc2ccc3c(c2)C(=O)N([C@H](C)CO)C[C@H](C)[C@H](CN(C)Cc2ccccc2)OCCCC[C@H](C)O3)cc1	nt	i	i	nt	nt	nt	nt
CC(C)C#Cc1ccc2c(c1)O[C@@H](CN(C)C(=O)Nc1ccccc1)[C@@H](C)CN([C@@H](C)CO)S2(=O)=O	nt	i	nt	nt	nt	nt	nt

Source: PubChem BioAssay (Broad Institute)
